# Compound activity from PubChem BioAssay.
# Shown are actives, neighbours in structure and some others; about 2.5% of the full set was active somewhere.
# MEKK2wt PB1 HTS: raises or lowers MEK5 binding to wildtype human MEKK2 PB1 domain | Q9Y2U5 | bead flow cytometry, Alexa488-MEK5 binding to MEKK2 WT; actives lie on both sides | binding response (% of control), % at 10 µM | 1.1% of 290,000 active; in the data active = binding response below about 67% or above about 130%
# MEKK3 PB1 HTS: MEKK3-MEK5 PB1 interaction, increase or decrease; Q99759; bead-based flow cytometry, Alexa488-MEK5 binding to MEKK3; actives lie on both sides; 0 = blocked by unlabeled MEK5, 100 = vehicle; binding response (% of control), % at 10 µM; 1.4% of 290,000 active; AID 1529;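 active = binding response more than 3 SD above or below the average of its plate-row segment, actives on both sides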;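 note: Alexa488 bead fluorescence after subtracting the streptavidin-only scavenger bead signal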
# MEKK2 mut-MEK5: signal of MEK5 binding to mutant human MEKK2 PB1 domain; percent response, % at 10 µM; 0.35% of 290,000 active; AID 1530; bead flow cytometry, Alexa488-MEK5 binding to MEKK2 mutant; in the data active = percent response above about 24%, passing the limit was not always enough
# Rce1 inhib: blocks yeast Ras-converting enzyme; yeast membranes, quenched prenylated peptide cleavage fluorescence; calls only; AID 2563; Q03530; 0.27% of 290,000 active;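 active = fall in fluorescence gain of 50% or more versus controls, with final raw signal at or below 3038400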;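 note: plate controls were neutral control wells for no effect and wells lacking membranes for full effect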
# T cell HTS: T cell immune modulators affecting CD8 T cell-vesicle binding; 2C CD8+ T cell-vesicle binding, flow cytometry; stronger effect = lower value; 0.068% of 330,000 active; response (vesicle binding), % at 7 µM; AID 2052;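 active = response, share of CD8 T cells binding vesicles, and their 90th percentile fluorescence all below set limits, cut at about 80% in these data, passing the limit was not always enough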;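 note: values below 100% mean blocked vesicle binding to the CD8+ T cells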
#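 Incubation: binding step 1.5 h, 37 °C, antibody labelling 20 min, ice; system: murine 2C transgenic CD8+ T lymphocytes; technique: cytometric PE anti-B7-1 and Alexa647 anti-CD8 signals after 1% paraformaldehyde fixation; also added: QL9-charged Drosophila Ld/ICAM-1/B7-1 vesicles; control set: naked versus QL9-loaded vesicles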
# UCH37 inh: inhibitors of human deubiquitinating enzyme UCH37; purified proteasome/UCH37, Ub-AMC cleavage fluorescence; Q9Y5K5; inhibition, % (test concentration not listed); 0.33% of 330,000 active; AID 588478;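 active = mean inhibition over replicate wells above about 20%, limit read from the data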;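 note: 0% = compound-free wells with enzyme and 100% = wells lacking proteasome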
# Target sequence (Q9Y5K5 whole entry, looked up): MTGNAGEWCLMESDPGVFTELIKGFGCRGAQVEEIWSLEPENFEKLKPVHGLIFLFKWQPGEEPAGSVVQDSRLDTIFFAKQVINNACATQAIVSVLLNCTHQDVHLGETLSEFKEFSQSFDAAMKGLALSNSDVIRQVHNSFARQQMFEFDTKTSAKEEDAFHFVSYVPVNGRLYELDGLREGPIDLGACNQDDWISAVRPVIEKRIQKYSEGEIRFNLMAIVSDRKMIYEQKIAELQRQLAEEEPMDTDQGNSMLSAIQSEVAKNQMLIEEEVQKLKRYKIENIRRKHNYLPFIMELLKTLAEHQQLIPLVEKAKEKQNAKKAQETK
#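 Material: Human UCH37 enzyme supplied as purified proteasome complex | Schedule: 30 min compound-proteasome preincubation then 25 min substrate reaction, room temperature | Detection: AMC fluorescence from Ub-AMC cleavage, excitation 355 nm, emission 460 nm | Benchmarks: Wells without proteasome as full block, compound-free enzyme plus substrate as uninhibited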
# MEKK2wt confirm: raises or lowers MEK5 binding to wildtype human MEKK2, retest; shares compounds with MEKK3 PB1 HTS; bead flow cytometry, Alexa488-MEK5 binding to MEKK2 WT; actives lie on both sides; binding response (% of control), % at 10 µM; 2.4% of 5,900 active; in the data active = binding response below about 16% or above about 210%; inactive = in between
# MEKK2mut-MEK5: signal of MEK5 binding to mutant human MEKK2, retest; shares compounds with MEKK3 PB1 HTS; bead flow cytometry, Alexa488-MEK5 binding to MEKK2 mutant; percent response, % at 10 µM; 2% of 5,900 active; AID 1893; in the data active = percent response mostly above about 71%, no sharp cut-off; inactive = mostly below about 38%;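 note: higher means compound restores mutant binding toward wildtype level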
# MEKK3 confirm: confirmation of inhibitors of MEK5 binding to human MEKK3; shares compounds with MEKK3 PB1 HTS; bead flow cytometry, Alexa488-MEK5 binding to MEKK3; stronger effect = lower value; binding response (% of control), % at 10 µM; 1.8% of 5,900 active; AID 1894;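 active = binding response below 72% of control, or above a set upper limit, though filed actives all read lower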;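 note: 100% = DMSO only wells and 0% = binding blocked by excess unlabeled MEK5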
# * = called active by the depositor; i = inactive; x = no result given; [ ] = remark or other dose.
SMILES,MEKK2wt PB1 HTS,MEKK3 PB1 HTS,MEKK2 mut-MEK5,Rce1 inhib,T cell HTS,UCH37 inh,MEKK2wt confirm,MEKK2mut-MEK5,MEKK3 confirm
O=C1c2cccc3cccc(c23)C(=O)N1CCN1CCN(CC(O)COc2ccc3ccccc3c2)CC1 (stereo not drawn),149*,111,5,i,199,-1,178,43,105
N=c1sccn1CC(=O)Nc1ccccc1Sc1ccccc1,178*,156*,45,i,120,0,106,0,99
COc1cc(CCC(=O)Nc2ccc(Br)c(C(F)(F)F)c2)cc(OC)c1OC,112,151*,0,i,579,2,105,1,102
COc1ccc(-c2cc(C(=O)OCC(=O)c3ccc(C)c([N+](=O)[O-])c3)c3ccccc3n2)cc1,103,130*,0,i,115,-67,94,-3,97
Cn1ncc2c(NNC(=O)Cc3ccccc3)ncnc21,99,119,0,i,252,5,x,x,x
COc1ccccc1OCCCOc1c(Cl)cc(C)cc1Cl,108,134*,0,i,233,x,107,1,105
COc1ccc(O[C@H]2C=C[C@@H](c3ccccc3)O[C@@H]2CON=C(C)CCC(=O)OC[C@H]2O[C@H](c3ccccc3)C=C[C@@H]2Oc2ccc(OC)cc2)cc1,x,x,x,x,x,0,x,x,x
CC1(C)CC(NC(=O)Cc2ccccc2[N+](=O)[O-])CC(C)(C)N1,108,142*,1,i,254,2,102,7,100
CC(=O)c1ccc(NC(=O)COC(=O)CCN2C(=O)c3cccc([N+](=O)[O-])c3C2=O)cc1,94,91,-2,i,111,0,x,x,x
COc1ccccc1NC(=O)CN1CCC(n2c(C)nc3cc(F)ccc32)CC1,2.0*[inhibitor],2.0*[inhibitor],-16,i,354,0,106,5,106
C=CCc1cccc2cc(C(=O)Nc3ccc(CC(=O)O)cc3)c(=O)oc12,101,139*,1,i,228,9,98,-1,102
O=C(c1ccccc1)N1CCN(CC(O)Cn2ccc3ccccc32)CC1 (stereo not drawn),119,118,23,i,335,2,x,x,x
COC(=O)/C=C1/S/C(=N/N=Cc2ccc(N(C)C)cc2)NC1=O,x,x,x,x,x,4,x,x,x
COc1cc(CCCN2C(=O)C(=O)NC[C@@H]2C(C)O)cc(OC)c1OC (stereo partly drawn),2.0*[inhibitor],2.0*[inhibitor],4,i,480,2,102,-4,97
CCOC(=O)C1=C(C)NC2=C(C(=O)CC(c3cccs3)C2)C1c1cccs1 (stereo not drawn),79,72*[inhibitor],3,x,199,-42,96,0,101
COc1cc(OC)c2c(-c3ccccc3)cc(=O)oc2c1C(CCN1CCCC(C)C1)c1ccc2c(c1)OCO2 (stereo not drawn),183*,123,26*,i,214,2,169,35,105
O=C(C[n+]1cc(-c2ccc(Cl)cc2)n2c1CCC2)N1c2ccccc2Sc2ccccc21,157*,100,29,i,283,11,146,19,103
C(=Nc1nc2ccccc2n1CCN1CCCCC1)c1cccs1,x,x,x,x,x,-1,x,x,x
Cc1ccc(NC(=O)C(=O)NCC2OCCc3ccccc32)cc1 (stereo not drawn),94,106,-8,i,668,3,x,x,x
CC(=O)N1CCN(c2ccccc2NC(=O)COc2ccc(Br)cc2)CC1,100,99,3,i,264,6,x,x,x
COCC(=O)OCC(=O)Nc1cc([N+](=O)[O-])ccc1Cl,89,95,-10,x,x,-2,x,x,x
Oc1ccc(-n2cnnn2)cc1,77,71*[inhibitor],-5,i,463,5,104,9,105
O=C(NN=Cc1cc(Br)ccc1O)C(c1ccncc1)N1CCOCC1 (stereo not drawn),x,x,x,x,x,-51,x,x,x
O=C(O)C1CC(=O)N(c2ccc(OCc3ccccc3)cc2)C1 (stereo not drawn),76,72*[inhibitor],-3,i,653,2,103,-1,101
Cc1cc(C)n(C(=O)CN(C)S(=O)(=O)c2ccc([N+](=O)[O-])cc2)n1,102,104,7,i,774,2,x,x,x
SMILES,MEKK2wt PB1 HTS,MEKK3 PB1 HTS,MEKK2 mut-MEK5,Rce1 inhib,T cell HTS,UCH37 inh,MEKK2wt confirm,MEKK2mut-MEK5,MEKK3 confirm
COc1cc(C=Nn2cnnc2)ccc1OCC(=O)N1CCOCC1,x,x,x,x,x,-1,x,x,x
Cc1ccc(C)c2[nH]c(=O)c(CN(CC3CCCO3)C(=S)NCc3ccco3)cc12 (stereo not drawn),116,129*,29,i,188,-1,101,5,104
Cc1ccc(OCC(O)Cn2c(=N)n(Cc3ccccc3)c3ccccc32)cc1 (stereo not drawn),140*,106,6,i,180,3,120,8,99
C#CCOCCOCCOCCNc1nc(N2CCN(C(=O)[C@H](CCCCN)n3cc([C@@H](N)C(C)CC)nn3)CC2)nc(N2CCN(C(=O)[C@H](CCCCN)n3cc([C@@H](N)CC(C)C)nn3)CC2)n1 (stereo partly drawn),180*,111,60*,i,783,1,173,47,109
CC(=NNc1cccc2cccnc12)c1ccc(C)cc1,x,x,x,x,x,8,x,x,x
Cc1ccc(OCCC(=O)Nc2ccc(C)c(F)c2)cc1,102,100,-5,i,115,0,x,x,x
CC(C)Cn1c(CN2CCN(C)C(CCO)C2)nc2ccccc21 (stereo not drawn),109,105,9,i,319,4,x,x,x
